In ChEMBL document CHEMBL4813996, “Design and development of 1,3,5-triazine derivatives as protective agent against spinal cord injury in rat via inhibition of NF-ĸB” (Bioorg Med Chem Lett, 2021) one finds IC50 and Activity data, which are given here for nine molecules.

Experiment [1] can be described thus: Inhibition of NFkappaB transcriptional activity in LPS-stimulated mouse RAW264.7 cells. The method, boiled down:
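IC50 for inhibition of NF-κB transcription, reported as mean ± SD from at least three independent assays.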

Experiment [2] deals with Rattus norvegicus. Put plainly: Neuroprotective activity in ip dosed contusion injury induced Sprague-Dawley rat SCI model assessed as restoration of motor functions administered once daily for 14 days. Type of experiment: functional, organism-based. The note with it: dose 10-30 mg/kg, time 14.0 day. The method, boiled down:
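Spinal cord contusion made by weight drop, a rod dropped onto the cord. Dosing at 10, 20 and 30 mg/kg i.p., suspended in 2% CMC, once daily for 14 days. Motor function scored on the BBB scale on days 1, 4, 7, 10 and 14. Mean ± SEM from three independent experiments, one-way ANOVA with Tukey post hoc test, compared with sham and SCI groups.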

Experiment [3] has as its system Rattus norvegicus. Put plainly: Neuroprotective activity in contusion injury induced Sprague-Dawley rat SCI model assessed as improvement in ratio of wet to dry spinal cord weight at 10 to 30 mg/kg, ip administered once daily for 14 days. Type of experiment: functional, organism-based. The following applies: dose 10-30 mg/kg, time 14.0 day. The essentials:
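Weight-drop contusion SCI, with a rod dropped on the cord. Rats given 10, 20 or 30 mg/kg i.p. in 2% CMC once a day for 14 days. Ratio of wet to dry spinal cord weight measured 24 h post-SCI. Mean ± SEM of three independent experiments, one-way ANOVA with Tukey test.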

Experiment [4] concerns Rattus norvegicus. Put plainly: Neuroprotective activity in contusion injury induced Sprague-Dawley rat SCI model assessed as reduction in edema in spinal cord at 10 to 30 mg/kg, ip administered once daily for 14 days by H and E staining based assay. The following applies: dose 10-30 mg/kg, time 14.0 day. It counts as functional, organism-based. The essentials: (§1)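 Rats with SCI from weight-drop contusion received 10, 20 or 30 mg/kg i.p., suspended in 2% CMC, daily for 14 days. Spinal cord tissue sections stained with H&E for histopathology and edema. Three independent experiments, mean ± SEM, one-way ANOVA with Tukey post hoc test.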

Experiment [5] relates to Rattus norvegicus. Put plainly: Neuroprotective activity in contusion injury induced Sprague-Dawley rat SCI model assessed as inhibition of morphological changes in spinal cord at 10 to 30 mg/kg, ip administered once daily for 14 days by H and E staining based assay. Type of experiment: functional, organism-based. The note with it: dose 10-30 mg/kg, time 14.0 day. The method, boiled down:
as §1

In experiment [6] the test system is Rattus norvegicus. Put plainly: Neuroprotective activity in contusion injury induced Sprague-Dawley rat SCI model assessed as restoration of tissue histopathology in spinal cord at 10 to 30 mg/kg, ip administered once daily for 14 days by H and E staining based assay. It counts as functional, organism-based. The following applies: dose 10-30 mg/kg, time 14.0 day. The essentials: as §1

Experiment [7] has as its system Rattus norvegicus. Put plainly: Neuroprotective activity in ip dosed Sprague-Dawley rat SCI model assessed as increase in nissl bodies administered once daily for 14 days by Nissl staining based assay. It counts as functional, organism-based. The following applies: dose 10-30 mg/kg, time 14.0 day. The method, boiled down: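 Contusion SCI by weight drop. Treatment at 10, 20 or 30 mg/kg i.p. in 2% CMC once daily for 14 days. Neuronal damage assessed by Nissl staining of the spinal cord, with Nissl bodies quantified. Mean ± SEM from three independent experiments.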

For experiment [8], the system named is Rattus norvegicus. Put plainly: Neuroprotective activity in Sprague-Dawley rat SCI model assessed as increase in GSH level at 10 to 30 mg/kg, ip administered once daily for 14 days. It counts as functional, organism-based. The following applies: dose 10-30 mg/kg, time 14.0 day. The method, boiled down: (§2)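 Spinal cord of weight-drop contusion SCI rats dosed at 10, 20 or 30 mg/kg i.p. in 2% CMC daily for 14 days. Oxidative stress indices MDA, GSH and SOD measured in spinal cord. Mean ± SEM, three independent experiments, one-way ANOVA with Tukey test against sham and SCI groups.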

The subject of experiment [9] is Rattus norvegicus. Put plainly: Neuroprotective activity in Sprague-Dawley rat SCI model assessed as increase in SOD level at 10 to 30 mg/kg, ip administered once daily for 14 days. It counts as functional, organism-based. The following applies: dose 10-30 mg/kg, time 14.0 day. The method, boiled down:
as §2

In experiment [10] the test system is Rattus norvegicus. Put plainly: Neuroprotective activity in Sprague-Dawley rat SCI model assessed as reduction in MDA level at 10 to 30 mg/kg, ip administered once daily for 14 days. Type of experiment: functional, organism-based. The note with it: dose 10-30 mg/kg, time 14.0 day. The essentials:
as §2

Experiment [11] relates to Rattus norvegicus. Put plainly: Neuroprotective activity in Sprague-Dawley rat SCI model assessed as reduction in IL-1beta level at 10 to 30 mg/kg, ip administered once daily for 14 days by ELISA. The note with it: dose 10-30 mg/kg, time 14.0 day. It counts as functional, organism-based. The essentials: (§3)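 After weight-drop contusion SCI, rats received 10, 20 or 30 mg/kg i.p. as a 2% CMC suspension once daily for 14 days. TNF-α, IL-1β and IL-6 levels determined by ELISA. Mean ± SEM from three independent experiments, one-way ANOVA followed by Tukey post hoc test.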

Experiment [12] concerns Rattus norvegicus. Kind of experiment: Neuroprotective activity in Sprague-Dawley rat SCI model assessed as reduction in IL-6 level at 10 to 30 mg/kg, ip administered once daily for 14 days by ELISA. It counts as functional, organism-based. The note with it: dose 10-30 mg/kg, time 14.0 day. The method, boiled down: as §3
In experiment [13] the test system is Rattus norvegicus. Put plainly: Neuroprotective activity in Sprague-Dawley rat SCI model assessed as reduction in TNFalpha level at 10 to 30 mg/kg, ip administered once daily for 14 days by ELISA. Type of experiment: functional, organism-based. The following applies: dose 10-30 mg/kg, time 14.0 day. The method, boiled down:
as §3

For experiment [14], the system named is Rattus norvegicus. Kind of experiment: Neuroprotective activity in Sprague-Dawley rat SCI model assessed as reduction in NFkappaB expression in spinal cord at 10 to 30 mg/kg, ip administered once daily for 14 days by Western blot analysis. Type of experiment: functional, organism-based. The following applies: dose 10-30 mg/kg, time 14.0 day. The essentials:
(§4)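 Weight-drop contusion SCI rats treated with 10, 20 or 30 mg/kg i.p. in 2% CMC daily for 14 days. Spinal cord tissue analysed by western blot for NF-κB, p-IκBα and TLR4, with band quantification. Mean ± SEM of three independent experiments.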

The test system of experiment [15] is Rattus norvegicus. Kind of experiment: Neuroprotective activity in Sprague-Dawley rat SCI model assessed as reduction in TLR4 expression in spinal cord at 10 to 30 mg/kg, ip administered once daily for 14 days by Western blot analysis. Type of experiment: functional, organism-based. The following applies: dose 10-30 mg/kg, time 14.0 day. The essentials:
as §4

Experiment [16] has as its system Rattus norvegicus. Kind of experiment: Neuroprotective activity in Sprague-Dawley rat SCI model assessed as reduction in IkappaBalpha expression in spinal cord at 10 to 30 mg/kg, ip administered once daily for 14 days by Western blot analysis. Type of experiment: functional, organism-based. The following applies: dose 10-30 mg/kg, time 14.0 day. The essentials:
as §4

Activity calls are given as the source filed them. No cut-off for these calls is given here.

As for `C[C@@H]1C[C@H]2[C@@H]3CCC4=CC(=O)C=C[C@]4(C)[C@@]3(F)[C@@H](O)C[C@]2(C)[C@@]1(O)C(=O)CO` [DEXAMETHASONE], 0.92 µM corresponded to half-maximal inhibition in experiment [1] (IC50).

With `COc1ccc(N2CCN(Cc3ccc(C(=O)Nc4nc(C)nc(Nc5nccc(-c6nccs6)n5)n4)cc3)CC2)cc1`, the IC50 in [1] was found to be 87.3 µM.

`Cc1nc(NC(=O)c2ccc(CN3CCN(c4ccccc4)CC3)cc2)nc(Nc2nccc(-c3nccs3)n2)n1` gave an IC50 in [1] of 136 µM.

Take `Cc1nc(NC(=O)c2ccc(CN3CCN(c4ccc(Cl)cc4)CC3)cc2)nc(Nc2nccc(-c3nccs3)n2)n1`: the midpoint of inhibition in experiment [1], the IC50, lay at 1.04 µM. The Activity result with Rattus norvegicus [2] and in the experiment with Rattus norvegicus [7] was “Dose-Dependent Effect” throughout. Also, the result with Rattus norvegicus [3], in the experiment on Rattus norvegicus [4], with Rattus norvegicus [5], in the experiment with Rattus norvegicus [6], with Rattus norvegicus [8] and in the experiment on Rattus norvegicus [9] was Active. The result in the experiment with Rattus norvegicus [10], in the experiment with Rattus norvegicus [11], with Rattus norvegicus [12], in the experiment with Rattus norvegicus [13], in the experiment on Rattus norvegicus [14] and in the experiment on Rattus norvegicus [15] was Active. In addition, the outcome with Rattus norvegicus [16] was Active.

In experiment [1], `Cc1ccc(N2CCN(Cc3ccc(C(=O)Nc4nc(C)nc(Nc5nccc(-c6nccs6)n5)n4)cc3)CC2)cc1` registered an IC50 of 9.9 µM.

In turn, `Cc1ccc(NC(=O)c2ccc(CN3CCN(C)CC3)cc2)cc1Nc1nccc(-c2cccnc2)n1` [IMATINIB] gave an IC50 in [1] of 1.34 µM.

On to `Cc1nc(NC(=O)c2ccc(CN3CCN(c4ccc(Br)cc4)CC3)cc2)nc(Nc2nccc(-c3nccs3)n2)n1`, for which the IC50 in experiment [1] turned out to be 3.21 µM.

Take `Cc1nc(NC(=O)c2ccc(CN3CCN(c4ccc([N+](=O)[O-])cc4)CC3)cc2)nc(Nc2nccc(-c3nccs3)n2)n1`: in experiment [1], half-maximal inhibition (IC50) was put at 6.12 µM.

With `Cc1nc(NC(=O)c2ccc(CN3CCN(c4ccc(O)cc4)CC3)cc2)nc(Nc2nccc(-c3nccs3)n2)n1`, the IC50 in experiment [1] amounted to 54.2 µM.
